Source: ChEMBL document CHEMBL1123867, “Anticonvulsant O-alkyl sulfamates. 2,3:4,5-Bis-O-(1-methylethylidene)-beta-D-fructopyranose sulfamate and related compounds” (1987)
Active and inactive are the calls of the source. The calls are words filed in the database; no cut-off is given here.

What was measured:
[1] = tested on: Mus musculus; test: Percentage block of the hind-limb tonic-extensor seizure was determined after application of an electric shock to mice for 120 min followed by 15 mg/kg peroral dose; assay type: functional; settings: route oral
In short: (§1)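 Supramaximal electroshock: 50-mA current (60 Hz, 0.20 s) via corneal electrodes induced hind-limb tonic extension; inhibition of this component scored as activity. Mice dosed ip and/or po in aqueous solution or suspension (ca. 0.1% Tween 80, distilled water). Tested at 30, 60, 120 and 240 min (sometimes 45 min); ten mice per time point.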

[2] = tested on: Mus musculus; test: Percentage block of the hind-limb tonic-extensor seizure was determined after application of an electric shock to mice for 30 min followed by 10 mg/kg intraperitoneal dose; assay type: functional; in short: as §1
[3] = tested on: Mus musculus; test: Percentage block of the hind-limb tonic-extensor seizure was determined after application of an electric shock to mice for 120 min followed by 10 mg/kg intraperitoneal dose; assay type: functional; in short: as §1
[4] = tested on: Mus musculus; test: Anticonvulsant activity following p.o. administration by standard maximal electroshock test in mice.; assay type: functional; settings: po; in short: as §1
[5] = tested on: Mus musculus; test: Percentage block of the hind-limb tonic-extensor seizure was determined after application of an electric shock to mice for 60 min followed by 15 mg/kg peroral dose; assay type: functional; settings: route oral
In short: (§2)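 Mouse MES test: supramaximal seizure from a 50-mA current (60 Hz, 0.20-s) through corneal electrodes. […] Ten mice per time point. Compound given in aqueous solution or in suspension in ca. 0.1% Tween 80 and distilled water. Free food and water except during testing.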

[6] = tested on: Mus musculus; test: Percentage block of the hind-limb tonic-extensor seizure was determined after application of an electric shock to mice for 240 min followed by 10 mg/kg intraperitoneal dose; assay type: functional; in short: as §1
[7] = tested on: Mus musculus; test: Percentage block of the hind-limb tonic-extensor seizure was determined after application of an electric shock to mice for 240 min followed by 15 mg/kg peroral dose; assay type: functional; settings: route oral; in short: as §1
[8] = tested on: Mus musculus; test: Anticonvulsant activity by using a standard maximal electroshock test (MES) in mice, by intraperitoneal administration of the compound; assay type: functional; settings: ip; in short: as §1
[9] = tested on: Mus musculus; test: Percentage block of the hind-limb tonic-extensor seizure was determined after application of an electric shock to mice for 30 min followed by 15 mg/kg peroral dose; assay type: functional; settings: route oral; in short: as §1
[10] = tested on: Mus musculus; test: Percentage block of the hind-limb tonic-extensor seizure was determined after application of an electric shock to mice for 60 min followed by 10 mg/kg intraperitoneal dose; assay type: functional; in short: as §1
[11] = tested on: Mus musculus; test: Anticonvulsant activity by using a standard maximal electroshock test (MES) in mice, by 200 mg/kg peroral administration of the compound; I=inactive, 0-10% block; assay type: functional, organism-based; parameters: dose 200 mg/kg; in short: as §1
[12] = tested on: Mus musculus; test: Percentage block of the hind-limb tonic-extensor seizure was determined after application of an electric shock to mice for 240 min followed by 100 mg/kg intraperitoneal dose; assay type: functional; in short: as §1
[13] = tested on: Mus musculus; test: Percentage block of the hind-limb tonic-extensor seizure was determined after application of an electric shock to mice for 120 min followed by 200 mg/kg peroral dose; assay type: functional; settings: route oral; in short: as §1
[14] = tested on: Mus musculus; test: Percentage block of the hind-limb tonic-extensor seizure was determined after application of an electric shock to mice for 30 min followed by 200 mg/kg peroral dose; assay type: functional; settings: route oral; in short: as §1
[15] = tested on: Mus musculus; test: Anticonvulsant activity by using a standard maximal electroshock test (MES) in mice, by 100 mg/kg intraperitoneal administration of the compound; I=inactive, 0-10% block; assay type: functional, organism-based; parameters: dose 100 mg/kg; in short: as §1
[16] = tested on: Mus musculus; test: Percentage block of the hind-limb tonic-extensor seizure was determined after application of an electric shock to mice for 30 min followed by 100 mg/kg intraperitoneal dose; assay type: functional; in short: as §1
[17] = tested on: Mus musculus; test: Percentage block of the hind-limb tonic-extensor seizure was determined after application of an electric shock to mice for 120 min followed by 100 mg/kg intraperitoneal dose; assay type: functional; in short: as §1
[18] = tested on: Mus musculus; test: Percentage block of the hind-limb tonic-extensor seizure was determined after application of an electric shock to mice for 60 min followed by 100 mg/kg intraperitoneal dose; assay type: functional; in short: as §1
[19] = tested on: Mus musculus; test: Percentage block of the hind-limb tonic-extensor seizure was determined after application of an electric shock to mice for 240 min followed by 200 mg/kg peroral dose; assay type: functional; settings: route oral; in short: as §1
[20] = tested on: Mus musculus; test: Percentage block of the hind-limb tonic-extensor seizure was determined after application of an electric shock to mice for followed by 200 mg/kg peroral dose; settings: route oral
[21] = tested on: Mus musculus; test: Percentage block of the hind-limb tonic-extensor seizure was determined after application of an electric shock to mice for 120 min followed by 40 mg/kg peroral dose; assay type: functional; settings: route oral; in short: as §1
[22] = tested on: Mus musculus; test: Percentage block of the hind-limb tonic-extensor seizure was determined after application of an electric shock to mice for 30 min followed by 40 mg/kg peroral dose; assay type: functional; settings: route oral; in short: as §1
[23] = tested on: Mus musculus; test: Percentage block of the hind-limb tonic-extensor seizure was determined after application of an electric shock to mice for 60 min followed by 40 mg/kg peroral dose; assay type: functional; settings: route oral; in short: as §2
[24] = tested on: Mus musculus; test: Percentage block of the hind-limb tonic-extensor seizure was determined after application of an electric shock to mice for 240 min followed by 40 mg/kg peroral dose; assay type: functional; settings: route oral; in short: as §1

O=C1NC(=O)C(c2ccccc2)(c2ccccc2)N1 [PHENYTOIN]
Block [1]: 70%
Block [2]: 60%
Block [3]: 80%
ED50 [4]: 10 mg/kg
Block [5]: 80%
Block [6]: 70%
Block [7]: 30%
ED50 [8]: 10 mg/kg
Block [9]: 50%
Block [10]: 60%

CC1(C)C2CCC(COS(N)(=O)=O)C1C2 (centres undefined)
ED50 [11]: inactive
Block [12]: 0%
Block [13]: 10%
Block [14]: 10%
ED50 [15]: inactive
Block [16]: 10%
Block [17]: 0%
Block [18]: 10%
Block [19]: 0%
Block [20]: 10%

NS(=O)(=O)Cc1noc2ccccc12 [ZONISAMIDE]
Block [21]: 40%
Block [22]: 20%
Block [23]: 40%
Block [24]: 50%
